Experiments:
[1] = system: Canis familiaris; experiment: The percentage change of the duration of action potential at 75% repolarization was measured before and after the administration at 3.0 ug/mL; format: functional, Canis lupus familiaris
Procedure, shortened: (§1)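 Canine right-ventricular Purkinje fibers (mongrel dogs 7–11 kg, thiopental-anesthetized) superfused with Tyrode's (pH 7.5, 36 °C, gassed 95% O2/5% CO2). Compounds diluted from 1 mM water stock and added cumulatively. Readings taken 20 min after solution exchange. Result given as percent change in action potential duration.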

[2] = system: Canis familiaris; experiment: The percentage change of the duration of action potential at 75% repolarization was measured before and after the administration at 1.0 ug/mL; format: functional, Canis lupus familiaris; procedure, shortened: as §1
[3] = system: Canis familiaris; experiment: The prolongation effect of the atrial and ventricular effective refractory period was measured before and after the administration at 0.3 mg/kg
[4] = system: Canis familiaris; experiment: Percentage change of the duration of action potential at 75% repolarization was measured before and after the administration at 10.0 ug/mL; format: functional, Canis lupus familiaris; procedure, shortened: as §1
[5] = system: Canis familiaris; experiment: The prolongation effect of the atrial and ventricular effective refractory period was measured before and after the administration at 3 mg/kg; format: functional, Canis lupus familiaris, Cardiac atrium
Procedure, shortened: (§2)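 In vivo, mongrel dogs of either sex (7–13 kg), anesthetized with pentobarbital sodium 30 mg/kg iv. Left femoral artery cannulated for arterial pressure, femoral vein for drug dosing. Effective refractory period measured before and after administration.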

[6] = system: Canis familiaris; experiment: The prolongation effect of the atrial and ventricular effective refractory period was measured before and after the administration at 0.1 mg/kg; format: functional, Canis lupus familiaris, Cardiac atrium; conditions: dose 1.0 mg/kg; in the assay text read “1.0 mg/kg” for “0.1 mg/kg”; procedure, shortened: as §2
[7] = system: Canis familiaris; experiment: The prolongation effect of the atrial and ventricular effective refractory period was measured before and after the administration at 0.3 mg/kg; format: functional, Canis lupus familiaris, Cardiac atrium; procedure, shortened: as §2
[8] = system: Canis familiaris; experiment: The percentage change in the effective refractory period was measured before and after the administration at 0.1 mg/kg; format: functional, Canis lupus familiaris; conditions: dose 1.0 mg/kg; in the assay text read “1.0 mg/kg” for “0.1 mg/kg”; procedure, shortened: as §2
[9] = system: Canis familiaris; experiment: Concentration required for 50% inhibition of tachycardia induced by isoproterenol (0.5ug/mL, iv) in anesthetized dog; format: functional; conditions: Canis lupus familiaris, read-out: ID50 (the source's name)

Row | Structure (SMILES) | APD75 [1] | APD75 [2] | APD75 [4] | further results
1 | CCN(CCCc1ccc([N+](=O)[O-])cc1)CCNc1cc(=O)n(C)c(=O)n1C.Cl | 16% | 11% |  | 
2 | Cn1c(N2CCN(CCCc3ccc([N+](=O)[O-])cc3)CC2)cc(=O)n(C)c1=O.O=C(O)C(=O)O | 22% | 17% | 31% | ERP [3]: 14.3%
3 | Cl.Cn1c(N2CCN(CCCOc3ccc(Cl)cc3)CC2)cc(=O)n(C)c1=O | 25% | 14% |  | ERP [5]: 24.3%; ERP [6]: 13%; ERP [7]: 6.3%
4 | Cl.Cl.Cn1c(N2CCN(CCCOc3ccc(N)cc3)CC2)cc(=O)n(C)c1=O | 4% |  |  | 
5 | Cl.Cn1c(N2CCN(CCCCc3ccc([N+](=O)[O-])cc3)CC2)cc(=O)n(C)c1=O | 17% |  | 25% | 
6 | Cl.Cl.Cn1c(N2CCN(CCCOc3ccc([N+](=O)[O-])cc3)CC2)cc(=O)n(C)c1=O | 22% | 17% | 30% | ERP [8]: 15.8%
7 | Cn1c(NCCNCCCc2ccc([N+](=O)[O-])cc2)cc(=O)n(C)c1=O.O=C(O)C(=O)O | 12% | 9% | 16% | 
8 | CO.Cl.Cn1c(N2CCN(CCCOc3cccc([N+](=O)[O-])c3)CC2)cc(=O)n(C)c1=O | 34% | 15% |  | ERP [6]: 7%
9 | CSc1ccccc1OCCCN1CCN(c2cc(=O)n(C)c(=O)n2C)CC1.Cl | 0% | 0% | 0% | 
10 | CNS(=O)(=O)c1ccc(OCCCN2CCN(c3cc(=O)n(C)c(=O)n3C)CC2)cc1.Cl | 0% |  |  | 
11 | Cl.Cl.Cn1c(N2CCN(CC(O)COc3ccccc3)CC2)cc(=O)n(C)c1=O (stereo unspecified) | 13.7% | 3.5% |  | ED50 [9]: > 5 mg/kg
12 | CN(CCN(C)c1cc(=O)n(C)c(=O)n1C)CC(O)COc1ccccc1 (stereo unspecified) | 8% | 2.9% |  | ED50 [9]: 1 mg/kg
13 | Cn1c(NCCNCC(O)COc2ccccc2F)cc(=O)n(C)c1=O (stereo unspecified) | 8.3% | 4.1% | 15.6% | ED50 [9]: 0.003 mg/kg
14 | Cn1c(NCCNCCCOc2ccccc2)cc(=O)n(C)c1=O | 11.9% | 4% |  | ED50 [9]: 0.1 mg/kg

Reference: ChEMBL document CHEMBL1125548, “Synthesis and pharmacological studies of N-substituted 6-[(2-aminoethyl)amino]-1,3-dimethyl-2,4(1H,3H)-pyrimidinediones, novel class III antiarrhythmic agents” (1992)
